Laboratory results: ChEMBL document CHEMBL1649336, “Isolation and characterization of minor analogues of silvestrol and other constituents from a large-scale re-collection of Aglaia foveolata” (J Nat Prod, 2010)

Assays:
HT-29 = assay: Cytotoxicity against human HT-29 cells after 3 days by sulforhodamine B assay; format: functional; conditions: HT-29, 72 h, read-out: ED50 (the source's name)
In short: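 HT-29 (ATCC) cells grown in MEME with 10% FBS and antibiotics at 37 °C, 5% CO2, used one day after a medium change at 60–70% confluence. 9500 cells/well exposed in triplicate to serial dilutions (10% DMSO vehicle, also the control) for 3 days. Cells fixed with cold TCA, stained with 0.4% SRB, dye solubilized in 10 mM Tris (pH 10), A515 read. ED50 by nonlinear regression.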

Transcription factor p65 = Transcription factor p65 (Homo sapiens, UniProt Q04206); assay: Inhibition of NF-kappaB p65 isolated from nuclear extract of human HeLa cells assessed as blockade of binding to biotinylated consesus sequence by chemiluminescence assay; format: cell-free
Chain of Transcription factor p65 (Q04206 whole entry): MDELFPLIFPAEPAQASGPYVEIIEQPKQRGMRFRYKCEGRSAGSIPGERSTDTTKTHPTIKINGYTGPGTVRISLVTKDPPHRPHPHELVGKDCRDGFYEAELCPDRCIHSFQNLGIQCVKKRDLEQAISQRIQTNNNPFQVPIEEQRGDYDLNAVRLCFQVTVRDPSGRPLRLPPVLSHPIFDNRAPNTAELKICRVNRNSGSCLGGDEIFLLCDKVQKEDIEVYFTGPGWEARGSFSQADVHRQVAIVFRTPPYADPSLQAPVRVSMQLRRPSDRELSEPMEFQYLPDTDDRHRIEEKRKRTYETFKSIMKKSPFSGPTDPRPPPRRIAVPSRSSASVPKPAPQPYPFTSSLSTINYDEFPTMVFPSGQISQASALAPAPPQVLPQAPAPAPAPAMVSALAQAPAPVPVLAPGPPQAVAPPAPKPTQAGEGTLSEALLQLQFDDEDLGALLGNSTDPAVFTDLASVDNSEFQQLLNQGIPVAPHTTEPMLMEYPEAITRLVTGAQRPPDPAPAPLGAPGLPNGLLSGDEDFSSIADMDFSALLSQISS

| IC50 (Transcription factor p65) [nM] | Structure (SMILES) | EC50 (HT-29) [nM] |
| --- | --- | --- |
| – | COC(=O)[C@H]1[C@@H](O)[C@@]2(O)c3c(OC)cc(O[C@@H]4O[C@@H]([C@H](O)CO)CO[C@@H]4OC)cc3O[C@@]2(c2ccc(OC)cc2)[C@@H]1c1ccccc1 | 2290 |
| – | COC(=O)[C@H]1[C@@H](O)[C@@]2(O)c3c(OC)cc(O[C@@H]4O[C@@H]([C@@H](O)CO)CO[C@H]4OC)cc3O[C@@]2(c2ccc(OC)cc2)[C@@H]1c1ccccc1 [2'-EPISILVESTROL] | 1 |
| > 20000 | CC(C)C1=CC2=C(CO)C(=O)C[C@@H](O)[C@]2(C)CC1 | > 10000 |
| > 20000 | CC(C)(O)[C@@H]1CC[C@](C)([C@H]2CC[C@]3(C)[C@@H]2CC[C@@H]2[C@@]4(C)CCC(=O)OC(C)(C)[C@@H]4CC[C@]23C)O1 | > 10000 |
| > 20000 | CC(C)(O)[C@@H]1CC[C@@](C)([C@H]2CC[C@]3(C)[C@@H]2CC[C@@H]2[C@@]4(C)CCC(=O)OC(C)(C)[C@@H]4CC[C@]23C)O1 | > 10000 |
| > 20000 | CC(C)(O)[C@@H]1CC[C@@]2(O)CC[C@]3(C)[C@H](CC[C@@H]4[C@@]5(C)CCC(=O)C(C)(C)[C@H]5CC[C@]43C)[C@H]2O1 | > 10000 |
| – | CC[C@@]1(O)C(=O)OCc2c1cc1n(c2=O)Cc2cc3ccccc3nc2-1 [CAMPTOTHECIN] | 60 |
| – | CC(=O)O[C@H]1C(=O)[C@@]2(C)[C@H]([C@H](OC(=O)c3ccccc3)[C@]3(O)C[C@H](OC(=O)[C@H](O)[C@@H](NC(=O)c4ccccc4)c4ccccc4)C(C)=C1C3(C)C)[C@]1(OC(C)=O)CO[C@@H]1C[C@@H]2O [PACLITAXEL] | 0.6 |
| – | COC(=O)[C@H]1[C@@H](O)[C@@]2(O)c3c(OC)cc(O[C@@H]4O[C@@H]([C@@H](O)CO)CO[C@@H]4OC)cc3O[C@@]2(c2ccc(OC)cc2)[C@@H]1c1ccccc1 | 1070 |

| Structure (SMILES) | IC50 (Transcription factor p65) [nM] | EC50 (HT-29) [nM] |
| --- | --- | --- |
| COC(=O)[C@H]1[C@@H](O)[C@@]2(O)c3c(OC)cc(O[C@@H]4O[C@@H]([C@H](O)CO)CO[C@H]4OC)cc3O[C@@]2(c2ccc(OC)cc2)[C@@H]1c1ccccc1 [SILVESTROL] | > 20000 | 0.7 |
